Results of several laboratories.
Compare with care: the assays were run in different laboratories.
Target: Serine/threonine-protein kinase Nek6 (NEK6, Homo sapiens, UniProt Q9HC98)

Compound	effect on	action	method	tested at	measurement	result
O=c1[nH]c2ccccc2n1C1CCN(Cc2ccc(-c3[nH]c4cc5ncnc5cc4nc3-c3ccccc3)cc2)CC1	cell-free assay	–	–	0.5 µM	remaining signal	98.2%
COc1ncccc1-c1cnn2ccc(N3CCN(C(=O)OC(C)C)CC3)nc12	binding	–	competition with immobilised ligand	1 µM	remaining binding	68%
COc1cc(Nc2ncc(F)c(Nc3ccc4c(n3)NC(=O)C(C)(C)O4)n2)cc(OC)c1OC	binding	–	competition with immobilised ligand	10 µM	inhibition	100%
Cn1cncc1[C@](O)(COc1ccc(C#N)cc1-c1ccc(OC(F)(F)F)cc1)c1ccc(C#N)cc1	cell-free assay	–	competition with immobilised ligand	1 µM	remaining binding	95%
Cn1cc(-c2cc(F)cc(N3CCn4c(cc5c4CCCC5)C3=O)c2CO)cc(Nc2ccc(N3CCN(C4COC4)CC3)cn2)c1=O	enzyme activity	inhibitor	–	0.1 µM	inhibition	6%
O=C1Nc2ccc3ncsc3c2/C1=C/c1cnc[nH]1	enzyme activity	inhibitor	–	0.5 µM	remaining activity	93.2%
Cn1cc(-c2cccc(N3CCc4c(sc5c4CC(C)(C)C5)C3=O)c2CO)cc(Nc2ccncn2)c1=O	enzyme activity	inhibitor	–	1 µM	inhibition	4%
Cc1nn(C)cc1-c1nc2c(N3CCN(Cc4ccc(Cl)cc4)CC3)c(Cl)cnc2[nH]1	binding	–	competition with immobilised ligand	1 µM	remaining binding	100%
N#CC1(c2ccccn2)CCN(Cc2cc(C(=O)O)c(=O)n3ccccc23)CC1	cell-free assay	–	competition with immobilised ligand	1 µM	remaining binding	100%
Nc1ncc(-c2nc(N3CCOCC3)nc(N3CCOCC3)n2)c(C(F)F)n1	binding	–	competition with immobilised ligand	10 µM	remaining binding	100%
